What all share (assay type): functional, cell-based
In one test the test system is PANC-1. The test is described as follows: Cytotoxicity against human PANC1 cells assessed as inhibition of cell viability after 6 days by MTT assay. The settings on record: PANC-1, 144 h. The method, boiled down:
(§1)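 Temsirolimus, sunitinib, gemcitabine and 5-fluorouracil served as positive controls.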
(In general: Tetrazolium dyes change colour on reduction, which living cells bring about.)

Test [1] can be described thus: Cytotoxicity against human MiaPaCa cells assessed as inhibition of cell viability after 6 days by MTT assay. The settings on record: MIA PaCa-2, 144 h. In a few lines:
as §1

A further test relates to A498. The test is described as follows: Cytotoxicity against human A498 cells assessed as inhibition of cell viability after 6 days by MTT assay. The settings on record: A498, 144 h. In a few lines: as §1
The subject of another test is ACHN. As to the kind of experiment: Cytotoxicity against human ACHN cells assessed as inhibition of cell viability after 6 days by MTT assay. Particulars: 144 h. The method, boiled down:
as §1

As usually defined, the IC50 is the point on the concentration scale where inhibition reaches its midpoint. In the case of `O=c1[nH]cc(F)c(=O)[nH]1` [FLUOROURACIL], the IC50 in the test on PANC-1 is 50 µM.

For `Nc1ccn([C@@H]2O[C@H](CO)[C@@H](O)C2(F)F)c(=O)n1` [GEMCITABINE], in test [1], the IC50 turned out to be 3 µM.

`CC1=C[C@]2(C=C(CO)[C@H]3CC(=O)C(C)=C[C@H]3O2)O[C@H](/C=C(\C)CCC(=O)C(C)C)C1` [PHORBAKETAL E]: the IC50 in the test on PANC-1 stood at 25.3 µM; in the test on A498 it was 12.5 µM; in test [1] it was 16.7 µM; with ACHN, 18 µM.

Turning to `CC(=O)O[C@@H]1C[C@@H]2C(CO)=C[C@]3(C=C(C)C[C@@H](/C=C(\C)C/C=C/C(C)(C)OO)O3)O[C@@H]2C=C1C` [PHORBAKETAL F], the IC50 (with PANC-1; in the test with A498; in test [1]; with ACHN) was above 50 µM each time.

For `CC(=O)O[C@H]1C[C@@H]2C(CO)=C[C@]3(C=C(C)C[C@@H](/C=C(\C)C/C=C/C(C)(C)OO)O3)O[C@@H]2C=C1C` [PHORBAKETAL G], the IC50 (in the test on PANC-1; in the test on A498; in test [1]; in the test with ACHN) was above 50 µM in each case.

In the case of `CC(C)=CCC/C(C)=C/[C@@H]1CC(C)=C[C@]2(C=C(C=O)[C@H]3C[C@@H](O)C(C)=C[C@H]3O2)O1` [PHORBAKETAL H], the IC50 is above 50 µM with PANC-1, 9.8 µM in the test with A498, above 50 µM in test [1] and above 50 µM in the test on ACHN.

In the case of `CC(C)=CCC/C(C)=C/[C@@H]1CC(C)=C[C@]2(C=C(C=O)[C@H]3CC(=O)C(C)=C[C@H]3O2)O1` [PHORBAKETAL I], the IC50 in the test with PANC-1 is 12.8 µM; with A498, 9 µM; in test [1], 22 µM; with ACHN, 22.3 µM.

Take `CC(=O)O[C@@H]1C[C@@H]2C(C=O)=C[C@]3(C=C(C)C[C@@H](/C=C(\C)CCC=C(C)C)O3)O[C@@H]2C=C1C` [PHORBAKETAL J]: the IC50 (in the test with PANC-1; with A498; in test [1]; in the test with ACHN) was above 50 µM in each case.

As to `CC(=O)O[C@H]1C[C@@H]2C(C=O)=C[C@]3(C=C(C)C[C@@H](/C=C(\C)CCC=C(C)C)O3)O[C@@H]2C=C1C` [PHORBAKETAL K], the IC50 (in the test with PANC-1; in the test on A498; in test [1]; with ACHN) was above 50 µM throughout.

With `C=C(C[C@H](O)/C=C(\C)CC/C=C(\C)CCC=C(C)C)[C@H]1CC(=O)C(C)=C[C@H]1O` [PHORBIN A], the IC50 in the test on PANC-1 was found to be 7.8 µM; with A498, 4.9 µM; in test [1] it was 5.2 µM; in the test with ACHN it was 10 µM.

As to `CCN(CC)CCNC(=O)c1c(C)[nH]c(/C=C2\C(=O)Nc3ccc(F)cc32)c1C` [SUNITINIB], in the test with ACHN, the IC50 amounted to 2.5 µM.

Turning to `CO[C@H]1C[C@@H]2CC[C@@H](C)[C@@](O)(O2)C(=O)C(=O)N2CCCC[C@H]2C(=O)O[C@H]([C@H](C)C[C@@H]2CC[C@@H](OC(=O)C(C)(CO)CO)[C@H](OC)C2)CC(=O)[C@H](C)/C=C(\C)[C@@H](O)[C@@H](OC)C(=O)[C@H](C)C[C@H](C)/C=C/C=C/C=C/1C` [TEMSIROLIMUS], in the test with A498, the concentration for half-maximal inhibition (IC50) was determined as 0.5 µM.

The values are drawn from ChEMBL document CHEMBL2331092, “Bioactive sesterterpenoids from a Korean sponge Monanchora sp” (J Nat Prod, 2013).
